The results in this text go back to the array DNA melting data of Ke et al. (doi:10.1101/2024.01.08.574731).

Series [1] is described as follows: folding enthalpy; higher = less favourable; fluorescence melt of hairpins on a sequencing array, two-state fit. The settings on record: sodium 0.088 M. Summed up: (§1)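 Cy3 signals were normalised both to pre-quench Cy3 and to control constructs. They came from library hairpins carrying annealed Cy3 and quencher oligos on a sequenced MiSeq flow cell, imaged in 50 mM Na-HEPES pH 8.0, 25 mM NaCl, in 2.5 °C steps up to 60 °C. Bootstrapped two-state fits gave melting temperature and folding enthalpy, and four replicates were combined by inverse variance. Fitted temperatures were then raised by 9.35 °C to match UV melts.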

Series [2] is described as follows: melting temperature; fluorescence melt of hairpins on a sequencing array, two-state fit, raised by 9.35 °C to match UV melts. The settings on record: sodium 0.088 M. The method in brief: as §1

Take GCTTCGCGAAAGCTAGGC ((.(.((....)).).)): the folding enthalpy in series [1] was -17.3 kcal/mol. Also, in series [2], the Tm amounted to 35.2 °C.
For GGGTTCGGAAACGAATCC ((.((((....)))).)) the same measures were -44 kcal/mol and 53.7 °C.
For GTGTATCGAAAGATCAC (((.(((....)))))), the folding enthalpy in series [1] was -29.4 kcal/mol. The Tm in series [2] was found to be 46 °C.
For GCAAAGCGAAAGCTGGGC ((..(((....)))..)), in that order: -18.9 kcal/mol and 55.6 °C.
For GCGTTGCGAAAGCATTGC ((..(((....)))..)) the same measures were -17.7 kcal/mol and 43.5 °C.
For TACAGGAAACTGTA (((((....))))) the same measures were -14.5 kcal/mol and 37.7 °C.
Consider GCGTTTGGAAACAAATGC ((.((((....)))).)), for which the folding enthalpy in series [1] is -47.9 kcal/mol. Moreover, in series [2], the Tm amounted to 51.7 °C.
For GGGCAAGAAATTGCCC ((((((....)))))), in that order: -33.9 kcal/mol and 63.6 °C.
As for GCTCGGCGAAAGCAGTGC ((.(.((....)).).)), the folding enthalpy in series [1] is -11.7 kcal/mol. Besides, the Tm in series [2] is 60.6 °C.
For GCCATAGAAATATGGC ((((((....)))))), in that order: -36.4 kcal/mol and 53.5 °C.
For GATCAGTTATCTGATC ((((((....)))))) the same measures were -34.2 kcal/mol and 52.1 °C.
For GATCTAAGGATAGATC ((((((....)))))) the same measures were -21.9 kcal/mol and 34 °C.
Turning to GGGCGCGAAAGCGCTCCC ((((((....)))..))), the folding enthalpy in series [1] was -9.05 kcal/mol. The Tm in series [2] turned out to be 53.6 °C.
For GCGGGCTCCGC ((((...)))) the same measures were -21.6 kcal/mol and 58.5 °C.
As to GCTAGCGAAAGCTCTAGC ((((((....)))..))), in series [1], the folding enthalpy was -15.3 kcal/mol. Also, in series [2], the Tm is 38.5 °C.
Turning to GCCGCGCCGAAAGGCGGC (((..(((....)))))), the folding enthalpy in series [1] was -9.11 kcal/mol. Moreover, in series [2], the Tm came out at 67.6 °C.
For GCGTAACGAAAGTTCCGC (((.(((....))).))) the same measures were -33.4 kcal/mol and 52.7 °C.
For GGCGCCGAAAGGCTGGCC ((((((....)))..))) the same measures were -22.3 kcal/mol and 62.3 °C.
Consider GGGAACGAAAGTTTCCCC ((((((....)))..))), for which, in series [1], the folding enthalpy was -19.9 kcal/mol. Besides, the Tm in series [2] was determined as 53.5 °C.
Take GCGACATCTCGC ((((....)))): the folding enthalpy in series [1] is -24.2 kcal/mol. Besides, in series [2], the Tm worked out at 46.5 °C.
For GTGTTCGAAAGAAAACAC ((((((....)))..))), in that order: -22.6 kcal/mol and 38.2 °C.
As to GCGATGCGAAAGCAAAGC ((..(((....)))..)), the folding enthalpy in series [1] was -32.9 kcal/mol. Also, the Tm in series [2] worked out at 61 °C.
With GTCACACGAAAGTGCGAC (((.(((....))).))), the folding enthalpy in series [1] was -35.4 kcal/mol. In series [2], the Tm was 55.6 °C.
For GACGTAACGAAAGTTGTC (((..(((....)))))), in that order: -25 kcal/mol and 37.5 °C.
For GCATGGGGAAACCTATGC ((((.((....)).)))), in that order: -39.4 kcal/mol and 50.8 °C.
For GCCCGGCGAAAGCCCAGC ((..(((....)))..)), in that order: -9.79 kcal/mol and 32.7 °C.
With GATCGAGCGGTCGATC ((((((....)))))), the folding enthalpy in series [1] is -45.7 kcal/mol. In addition, the Tm in series [2] came out at 53 °C.
On to GTTTTTGGAAACAAAGAC ((.((((....)))).)), for which the folding enthalpy in series [1] was -24.5 kcal/mol. For the same sequence, the Tm in series [2] was determined as 34 °C.
In the case of GATCAGCCACCTGATC ((((((....)))))), the folding enthalpy in series [1] is -33.8 kcal/mol. Moreover, the Tm in series [2] was 49.6 °C.
For GTTACGGCGAAAGCCAAC (((..(((....)))))), in that order: -8.79 kcal/mol and 25 °C.
For GAATCCGAAAGGATCTTC ((((((....)))..))), in that order: -24.5 kcal/mol and 51.3 °C.
For GCAAACGGAAACGTTCAC (..((((....))))..), in that order: -8.17 kcal/mol and 24.7 °C.
For the sequence GGGCGTGGAAACGTGCCC ((((..(....)..)))), the folding enthalpy in series [1] was -41.4 kcal/mol. Besides, the Tm in series [2] amounted to 54.4 °C.
For GGAAGCGAAAGCTCATCC ((((((....)))..))), in that order: -10 kcal/mol and 29 °C.
With GTCATTGCGAAAGCAGAC (((..(((....)))))), the folding enthalpy in series [1] is -14.5 kcal/mol. Moreover, in series [2], the Tm came to 33 °C.
Take GCTTCGCGAAAGCAAAGC ((((.((....)).)))): in series [1], the folding enthalpy was -23.8 kcal/mol. Also, the Tm in series [2] is 57.3 °C.
For GCCCAGCGAAAGCGGTGC ((.(.((....)).).)), in that order: -15.8 kcal/mol and 53.1 °C.
